Laboratory results published in ChEMBL document CHEMBL4689842, “EUbOPEN Chemogenomics Library wave 1” (2021).
“And” between values parts separate entries of the source, which are not always exact repeats. Equal entries are not always repeated.

Test system: HEK-293T
Assay: Multiplex assay against HEK293T;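 for Population Tubulin-Different-Phenotype (%): share of the cells with healthy nuclei that show this phenotype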
Format: toxicity, cell-based
Details: human
Procedure, shortened: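 Cells were classed with CellPathfinder machine-learning gating, first as Hoechst high-intensity objects or normal cells, then (normal cells) as healthy, pyknosed or fragmented nuclei, and finally (pyknosed cells) as mitotic or apoptotic. Staining of live cells at seeding used Hoechst33342, BioTracker Green Microtubule Cytoskeleton Dye, MitoTracker Red and Annexin V Alexa Fluor 680, with imaging on a CQ1 microscope at 37°C and 5% CO2 after compound addition. Tubulin, mitochondrial-mass and membrane-permeability phenotypes are per cents of healthy-nucleus cells.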

[1] = 12 h, 1 µM, compound concentration 1 uM, replicate 1
[2] = 12 h, 1 µM, compound concentration 1 uM, replicate 2
[3] = 12 h, 10 µM, compound concentration 10 uM, replicate 1
[4] = 12 h, 10 µM, compound concentration 10 uM, replicate 2
[5] = 24 h, 1 µM, compound concentration 1 uM, replicate 1
[6] = 24 h, 1 µM, compound concentration 1 uM, replicate 2
[7] = 24 h, 10 µM, compound concentration 10 uM, replicate 1
[8] = 24 h, 10 µM, compound concentration 10 uM, replicate 2
[9] = 48 h, 1 µM, compound concentration 1 uM, replicate 1
[10] = 48 h, 1 µM, compound concentration 1 uM, replicate 2
[11] = 48 h, 10 µM, compound concentration 10 uM, replicate 1
[12] = 48 h, 10 µM, compound concentration 10 uM, replicate 2

With Cn1cc(-c2[nH]c3cc(NC(=O)[C@H](N)C4CCCCC4)cc4c3c2C=NNC4=O)cn1 the “Population Apoptotic (%)” value [1] was 40%, the “Population Fragmented Nuclei (%)” value [1] was 10% and the “Population Healthy Nuclei (%)” value [1] was 26%. For the same compound, the “Population Hoechst High Intensity Objects (%)” value [1] was 14%, the “Population Membrane Permeable-Phenotype (%)” value [1] was 10% and the “Population Mitochondria Different-Phenotype (%)” value [1] was 71%. The “Population Mitotic Cells (%)” value [1] was 60%, the “Population Normal (%)” value [1] was 85% and the “Population Pyknosed Nuclei (%)” value [1] was 62%. For the same compound, the “Population Tubulin-Different-Phenotype (%)” value [1] was 42%, the “Total Cell Count” value [1] was 344 and the “Population Apoptotic (%)” value [2] was 17%. For the same compound, the “Population Fragmented Nuclei (%)” value [2] was 6%, the “Population Healthy Nuclei (%)” value [2] was 28% and the “Population Hoechst High Intensity Objects (%)” value [2] was 6%. The “Population Membrane Permeable-Phenotype (%)” value [2] was 11%, the “Population Mitochondria Different-Phenotype (%)” value [2] was 7% and the “Population Mitotic Cells (%)” value [2] was 82%. The “Population Normal (%)” value [2] was 93%, the “Population Pyknosed Nuclei (%)” value [2] was 65% and the “Population Tubulin-Different-Phenotype (%)” value [2] was 25%. For the same compound, the “Total Cell Count” value [2] was 259, the “Population Apoptotic (%)” value [3] was 64% and the “Population Fragmented Nuclei (%)” value [3] was 15%. The “Population Healthy Nuclei (%)” value [3] was 24%, the “Population Hoechst High Intensity Objects (%)” value [3] was 17% and the “Population Membrane Permeable-Phenotype (%)” value [3] was 10%. For the same compound, the “Population Mitochondria Different-Phenotype (%)” value [3] was 82%, the “Population Mitotic Cells (%)” value [3] was 35% and the “Population Normal (%)” value [3] was 82%. For the same compound, the “Population Pyknosed Nuclei (%)” value [3] was 60%, the “Population Tubulin-Different-Phenotype (%)” value [3] was 62% and the “Total Cell Count” value [3] was 329. The “Population Apoptotic (%)” value [4] was 42%, the “Population Fragmented Nuclei (%)” value [4] was 6% and the “Population Healthy Nuclei (%)” value [4] was 17%. The “Population Hoechst High Intensity Objects (%)” value [4] was 6%, the “Population Membrane Permeable-Phenotype (%)” value [4] was 6% and the “Population Mitochondria Different-Phenotype (%)” value [4] was 46%. For the same compound, the “Population Mitotic Cells (%)” value [4] was 57%, the “Population Normal (%)” value [4] was 93% and the “Population Pyknosed Nuclei (%)” value [4] was 75%. The “Population Tubulin-Different-Phenotype (%)” value [4] was 66%, the “Total Cell Count” value [4] was 180 and the “Population Apoptotic (%)” value [5] was 41%. The “Population Fragmented Nuclei (%)” value [5] was 13%, the “Population Healthy Nuclei (%)” value [5] was 20% and the “Population Hoechst High Intensity Objects (%)” value [5] was 19%. For the same compound, the “Population Membrane Permeable-Phenotype (%)” value [5] was 5%, the “Population Mitochondria Different-Phenotype (%)” value [5] was 62% and the “Population Mitotic Cells (%)” value [5] was 58%. The “Population Normal (%)” value [5] was 80%, the “Population Pyknosed Nuclei (%)” value [5] was 65% and the “Population Tubulin-Different-Phenotype (%)” value [5] was 68%. The “Total Cell Count” value [5] was 330, the “Population Apoptotic (%)” value [6] was 40% and the “Population Fragmented Nuclei (%)” value [6] was 6%. For the same compound, the “Population Healthy Nuclei (%)” value [6] was 26%, the “Population Hoechst High Intensity Objects (%)” value [6] was 9% and the “Population Membrane Permeable-Phenotype (%)” value [6] was 14%. The “Population Mitochondria Different-Phenotype (%)” value [6] was 19%, the “Population Mitotic Cells (%)” value [6] was 59% and the “Population Normal (%)” value [6] was 90%. The “Population Pyknosed Nuclei (%)” value [6] was 67%, the “Population Tubulin-Different-Phenotype (%)” value [6] was 53% and the “Total Cell Count” value [6] was 263. The “Population Apoptotic (%)” value [7] was 74%, the “Population Fragmented Nuclei (%)” value [7] was 17% and the “Population Healthy Nuclei (%)” value [7] was 13%. The “Population Hoechst High Intensity Objects (%)” value [7] was 17%, the “Population Membrane Permeable-Phenotype (%)” value [7] was 14% and the “Population Mitochondria Different-Phenotype (%)” value [7] was 97%. The “Population Mitotic Cells (%)” value [7] was 25%, the “Population Normal (%)” value [7] was 82% and the “Population Pyknosed Nuclei (%)” value [7] was 69%. For the same compound, the “Population Tubulin-Different-Phenotype (%)” value [7] was 82%, the “Total Cell Count” value [7] was 311 and the “Population Apoptotic (%)” value [8] was 72%. The “Population Fragmented Nuclei (%)” value [8] was 6%, the “Population Healthy Nuclei (%)” value [8] was 6% and the “Population Hoechst High Intensity Objects (%)” value [8] was 12%. The “Population Membrane Permeable-Phenotype (%)” value [8] was 0%, the “Population Mitochondria Different-Phenotype (%)” value [8] was 70% and the “Population Mitotic Cells (%)” value [8] was 27%. For the same compound, the “Population Normal (%)” value [8] was 87%, the “Population Pyknosed Nuclei (%)” value [8] was 86% and the “Population Tubulin-Different-Phenotype (%)” value [8] was 70%. For the same compound, the “Total Cell Count” value [8] was 175, the “Population Apoptotic (%)” value [9] was 36% and the “Population Fragmented Nuclei (%)” value [9] was 22%. For the same compound, the “Population Healthy Nuclei (%)” value [9] was 5%, the “Population Hoechst High Intensity Objects (%)” value [9] was 23% and the “Population Membrane Permeable-Phenotype (%)” value [9] was 6%. For the same compound, the “Population Mitochondria Different-Phenotype (%)” value [9] was 46%, the “Population Mitotic Cells (%)” value [9] was 63% and the “Population Normal (%)” value [9] was 76%. For the same compound, the “Population Pyknosed Nuclei (%)” value [9] was 71%, the “Population Tubulin-Different-Phenotype (%)” value [9] was 60% and the “Total Cell Count” value [9] was 373. For the same compound, the “Population Apoptotic (%)” value [10] was 52%, the “Population Fragmented Nuclei (%)” value [10] was 10% and the “Population Healthy Nuclei (%)” value [10] was 14%. The “Population Hoechst High Intensity Objects (%)” value [10] was 17%, the “Population Membrane Permeable-Phenotype (%)” value [10] was 17% and the “Population Mitochondria Different-Phenotype (%)” value [10] was 20%. The “Population Mitotic Cells (%)” value [10] was 47%, the “Population Normal (%)” value [10] was 82% and the “Population Pyknosed Nuclei (%)” value [10] was 75%. For the same compound, the “Population Tubulin-Different-Phenotype (%)” value [10] was 64%, the “Total Cell Count” value [10] was 278 and the “Population Apoptotic (%)” value [11] was 72%. The “Population Fragmented Nuclei (%)” value [11] was 20%, the “Population Healthy Nuclei (%)” value [11] was 3% and the “Population Hoechst High Intensity Objects (%)” value [11] was 20%. The “Population Membrane Permeable-Phenotype (%)” value [11] was 11%, the “Population Mitochondria Different-Phenotype (%)” value [11] was 77% and the “Population Mitotic Cells (%)” value [11] was 27%. The “Population Normal (%)” value [11] was 79%, the “Population Pyknosed Nuclei (%)” value [11] was 76% and the “Population Tubulin-Different-Phenotype (%)” value [11] was 66%. The “Total Cell Count” value [11] was 331, the “Population Apoptotic (%)” value [12] was 89% and the “Population Fragmented Nuclei (%)” value [12] was 5%. The “Population Healthy Nuclei (%)” value [12] was 1%, the “Population Hoechst High Intensity Objects (%)” value [12] was 15% and the “Population Membrane Permeable-Phenotype (%)” value [12] was 0%. The “Population Mitochondria Different-Phenotype (%)” value [12] was 66%, the “Population Mitotic Cells (%)” value [12] was 10% and the “Population Normal (%)” value [12] was 84%. For the same compound, the “Population Pyknosed Nuclei (%)” value [12] was 92% and the “Total Cell Count” value [12] was 179.
With CCOCCn1cc(C(=O)Nc2ccc(-n3nc(-c4cccnc4)cc3C(F)(F)F)cn2)ccc1=O [BI 1935] the “Population Fragmented Nuclei (%)” value [3] was 15% and 16% and 10%, the “Population Healthy Nuclei (%)” value [3] was 27% and 50% and 70% and the “Population Hoechst High Intensity Objects (%)” value [3] was 20% and 15% and 10%. The “Population Membrane Permeable-Phenotype (%)” value [3] was 6%, the “Population Mitotic Cells (%)” value [3] was 30% and 78% and 83% and the “Population Normal (%)” value [3] was 80% and 84% and 89%. The “Total Cell Count” value [3] was 285 and 667 and 651, the “Population Fragmented Nuclei (%)” value [4] was 3% and 7% and the “Population Healthy Nuclei (%)” value [4] was 29% and 84% and 87%. For the same compound, the “Population Membrane Permeable-Phenotype (%)” value [4] was 3% and 10% and 2%, the “Population Mitotic Cells (%)” value [4] was 71% and 84% and 95% and the “Population Normal (%)” value [4] was 91% and 96% and 97%. The “Population Fragmented Nuclei (%)” value [7] was 20% and 16% and 10%, the “Population Healthy Nuclei (%)” value [7] was 33% and 62% and 81% and the “Population Hoechst High Intensity Objects (%)” value [7] was 18% and 14%. For the same compound, the “Population Mitotic Cells (%)” value [7] was 29% and 75% and 80%, the “Population Normal (%)” value [7] was 81% and 85% and the “Total Cell Count” value [7] was 309 and 632 and 787. For the same compound, the “Population Healthy Nuclei (%)” value [8] was 43% and 88% and 71%, the “Population Hoechst High Intensity Objects (%)” value [8] was 2% and 4% and the “Population Mitotic Cells (%)” value [8] was 53% and 88% and 98%. The “Population Normal (%)” value [8] was 97% and 95%, the “Population Apoptotic (%)” value [11] was 59% and the “Population Fragmented Nuclei (%)” value [11] was 22%. The “Population Healthy Nuclei (%)” value [11] was 33%, the “Population Hoechst High Intensity Objects (%)” value [11] was 17% and the “Population Membrane Permeable-Phenotype (%)” value [11] was 2%. The “Population Mitochondria Different-Phenotype (%)” value [11] was 89%, the “Population Mitotic Cells (%)” value [11] was 40% and the “Population Normal (%)” value [11] was 82%. For the same compound, the “Population Pyknosed Nuclei (%)” value [11] was 44%, the “Population Tubulin-Different-Phenotype (%)” value [11] was 93% and the “Total Cell Count” value [11] was 341. For the same compound, the “Population Apoptotic (%)” value [12] was 33%, the “Population Fragmented Nuclei (%)” value [12] was 4% and the “Population Healthy Nuclei (%)” value [12] was 61%. The “Population Hoechst High Intensity Objects (%)” value [12] was 4%, the “Population Membrane Permeable-Phenotype (%)” value [12] was 6% and the “Population Mitochondria Different-Phenotype (%)” value [12] was 55%. The “Population Mitotic Cells (%)” value [12] was 66%, the “Population Normal (%)” value [12] was 95% and the “Population Pyknosed Nuclei (%)” value [12] was 33%. For the same compound, the “Population Tubulin-Different-Phenotype (%)” value [12] was 79% and the “Total Cell Count” value [12] was 283.
